1 compound from PMC3474356 (Chemistry & biology, 2011) can be followed below.

One experiment concerns P. falciparum 3D7 strain. Kind of experiment: P. falciparum 3D7 growth inhibition. The format is cell-based. Particulars: Plasmodium falciparum, 3D7, read-out: EC50 growth 3D7.
The next experiment relates to P. falciparum Dd2 strain. Kind of experiment: P. falciparum Dd2 growth inhibition. As to conditions: Plasmodium falciparum, DD2, read-out: EC50 growth Dd2. Format: cell-based.
The subject of experiment [1] is Dd2-scDHOD parasite strain. The experiment is described as follows: Transgenic Dd2-scDHOD growth inhibition. As to conditions: Plasmodium falciparum, DD2, read-out: EC50 growth Dd2-scDHOD. The format is cell-based.
Another experiment deals with pfNDH2 (Plasmodium falciparum, UniProt Q8I302). Kind of experiment: pfNDH2 enzyme activity assay. Format: biochemical.
The target of a further experiment is T1, pfDHOD (Plasmodium falciparum, UniProt Q08210).
T1 sequence (Q08210 24-569): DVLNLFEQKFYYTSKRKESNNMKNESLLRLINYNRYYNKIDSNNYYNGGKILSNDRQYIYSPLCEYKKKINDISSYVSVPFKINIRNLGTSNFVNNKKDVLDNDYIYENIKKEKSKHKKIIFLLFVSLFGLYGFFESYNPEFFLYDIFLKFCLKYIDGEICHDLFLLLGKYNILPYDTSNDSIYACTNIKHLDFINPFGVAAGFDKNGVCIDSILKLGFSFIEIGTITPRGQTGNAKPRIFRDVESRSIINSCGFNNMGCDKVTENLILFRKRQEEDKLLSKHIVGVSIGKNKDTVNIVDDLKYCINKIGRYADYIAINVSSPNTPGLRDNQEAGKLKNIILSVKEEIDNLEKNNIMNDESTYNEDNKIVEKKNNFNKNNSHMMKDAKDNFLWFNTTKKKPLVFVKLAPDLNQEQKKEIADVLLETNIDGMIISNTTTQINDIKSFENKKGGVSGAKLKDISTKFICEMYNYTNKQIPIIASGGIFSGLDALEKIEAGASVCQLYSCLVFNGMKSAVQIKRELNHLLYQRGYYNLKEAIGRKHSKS
The experiment is described as follows: pfDHOD chromogen. Format: biochemical. In a few lines:
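DCIP reduction assay in 384-well format. Test compound in serial dilution; reaction started by adding pfDHOD and run for 10 min at 25 °C. Read-out A600.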

For another experiment, the target named is hsCYT bc1 (Homo sapiens, UniProt P00156). The experiment is described as follows: Cytochrome c reductase activity, human. Format: biochemical. A digest of the protocol: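 Mitochondria from HEK293 cells pelleted at 400 g for 10 min, disrupted by N2 cavitation, then debris spin, 10,000 g pellet and 1–2 M sucrose gradient. Mitochondria (40 ug/ml) in 250 mM sucrose, 50 mM KH2PO4, 0.2 mM EDTA, 1 mM NaN3, 2.5 mM KCN with 50 uM cytochrome c. Started with 25 uM decylubiquinol; cytochrome c reduction read at 550 nm over the first 60 s.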

Another experiment relates to liver stage P. berghei. The experiment is described as follows: P. berghei liver stage assay in HepG2 cells. Format: cell-based. As to conditions: Plasmodium berghei, HepG2, 45 h, read-out: IC50 liver stage P. berghei. A digest of the protocol: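 Luciferase-expressing P. berghei ANKA sporozoites (4,000, from mosquito salivary glands) infect 12,000 HepG2 cells with or without test compound; final DMSO 0.3%. Parasite growth is read by luciferase luminescence 45 h post-infection. Results are mean ± SD, and experiments were repeated 2-3 times.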

On to `O=C1C(O)=C([C@H]2CC[C@H](c3ccc(Cl)cc3)CC2)C(=O)c2ccccc21` [atovaquone], for which the results for the EC50 (with P. falciparum 3D7 strain; with P. falciparum Dd2 strain; in experiment [1]) were 1 nM, 1 nM and greater than 5000 nM, respectively. The IC50 (commonly the point on the concentration scale where inhibition reaches its midpoint) against pfNDH2 was greater than 20000 nM; against pfDHOD, greater than 20000 nM; against hsCYT bc1 it was 350 ± 12 nM; in the experiment on liver stage P. berghei, 0.3 nM.
